We go through 9 compounds from ChEMBL document CHEMBL1124798, “Design of peptidomimetic delta opioid receptor antagonists using the message-address concept” (J Med Chem, 1990).

Where a SMILES comes first, the peptide text is derived from it. [ ]: non-standard residue; d: D form. The star is where a group is joined. Tyr(Nα,Nα-allyl2) = C=CCN(CC=C)[C@@H](Cc1ccc(O)cc1)C(=O)*; Aib = CC(C)(N)C(=O)O

In assay [1] the target is Delta-type opioid receptor (Mus musculus) (UniProt P32300). Description: Opioid receptor delta 1 antagonistic activity was measured by the displacement of DADLE in the mouse vas deferens at tha concentration of 200 nM. The assay is classed as functional. The essentials:
(§1)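 Mouse vas deferens. Antagonist (nM, as stated on line) incubated with the preparation 15 min before testing. δ agonist [D-Ala2,D-Leu5]enkephalin.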

Assay [2] concerns the target Mu-type opioid receptor (Cavia porcellus) (UniProt P97266). Nature of the assay: Opioid receptor mu 1 antagonistic activity was measured by the displacement of morphine in the guinea pig ileum at a concentration of 200 nM. The assay is classed as functional, tissue-based. The gist of the method:
(§2)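 Guinea pig ileum. Antagonist (nM, as stated on line) incubated 15 min before testing. Agonists: morphine (μ) and ethylketazocine (κ).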

The target in assay [3] is Opioid receptors; delta & kappa (Homo sapiens) (UniProt P41145+P41143). Description: Selectivity ratio was determined from Ke value of Opioid receptor kappa 1 and Opioid receptor delta 1. The assay is classed as protein assay. The conditions noted are these: Cavia porcellus. The essentials: (§3)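 Ratios of Ke values, μ/δ or κ/δ. Each Ke = [antagonist]/(IC50 ratio − 1). δ from DADLE in mouse vas deferens; μ (morphine) and κ (ethylketazocine) in guinea pig ileum. 15 min antagonist preincubation, n ≥ 3.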
Sequence of Opioid receptors; delta & kappa (Homo sapiens) (P41143 whole entry, looked up): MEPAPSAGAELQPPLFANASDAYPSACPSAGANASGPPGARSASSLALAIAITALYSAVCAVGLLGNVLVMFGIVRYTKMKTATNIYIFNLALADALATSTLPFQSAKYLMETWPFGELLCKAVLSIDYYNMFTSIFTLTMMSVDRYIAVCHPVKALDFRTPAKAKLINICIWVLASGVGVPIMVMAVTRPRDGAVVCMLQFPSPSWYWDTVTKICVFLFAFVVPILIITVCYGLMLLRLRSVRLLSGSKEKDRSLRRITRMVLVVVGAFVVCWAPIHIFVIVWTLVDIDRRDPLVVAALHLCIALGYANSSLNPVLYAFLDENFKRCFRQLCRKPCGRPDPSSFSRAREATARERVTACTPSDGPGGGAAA
Sequence of Opioid receptors; delta & kappa (Homo sapiens) (P41145 whole entry, looked up): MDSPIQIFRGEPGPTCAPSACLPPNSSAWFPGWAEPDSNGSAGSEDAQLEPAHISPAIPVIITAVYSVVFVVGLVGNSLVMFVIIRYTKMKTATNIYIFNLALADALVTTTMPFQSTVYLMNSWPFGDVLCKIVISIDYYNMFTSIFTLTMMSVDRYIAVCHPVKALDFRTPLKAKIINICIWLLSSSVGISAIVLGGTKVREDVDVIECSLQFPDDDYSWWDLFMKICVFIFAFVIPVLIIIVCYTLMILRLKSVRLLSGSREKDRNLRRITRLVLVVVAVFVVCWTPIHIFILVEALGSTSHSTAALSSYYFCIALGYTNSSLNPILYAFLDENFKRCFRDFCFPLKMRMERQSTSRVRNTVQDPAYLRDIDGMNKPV

The target of assay [4] is Kappa-type opioid receptor (Cavia porcellus) (UniProt P41144). Nature of the assay: Antagonist potency was determined as the ratio of [antagonist] to (IC50 ratio-1) for Opioid receptor kappa 1. The assay is classed as functional. The gist of the method:
(§4)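 Ke (nM) = [antagonist]/(IC50 ratio − 1). IC50 ratio is agonist IC50 with antagonist over the control IC50 in the same preparation. Antagonist preincubated 15 min. Agonists: DADLE in mouse vas deferens (δ); morphine (μ) and ethylketazocine (κ) in guinea pig ileum. n ≥ 3.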

In assay [5] the target is Delta-type opioid receptor (Mus musculus) (UniProt P32300). Description: Antagonist potency was determined as the ratio of [antagonist] to (IC50 ratio-1) for opioid receptor delta 1. The assay is classed as functional. The essentials:
as §4

For assay [6], the target named is Kappa-type opioid receptor (Cavia porcellus) (UniProt P41144). Description: Opioid receptor kappa 1 antagonistic activity was measured by the displacement of ethylketazocine in the guinea pig ileum at a concentration of 200 nM. The assay is classed as functional, tissue-based. The gist of the method: as §2
Sequence of Kappa-type opioid receptor (Cavia porcellus) (P41144 whole entry): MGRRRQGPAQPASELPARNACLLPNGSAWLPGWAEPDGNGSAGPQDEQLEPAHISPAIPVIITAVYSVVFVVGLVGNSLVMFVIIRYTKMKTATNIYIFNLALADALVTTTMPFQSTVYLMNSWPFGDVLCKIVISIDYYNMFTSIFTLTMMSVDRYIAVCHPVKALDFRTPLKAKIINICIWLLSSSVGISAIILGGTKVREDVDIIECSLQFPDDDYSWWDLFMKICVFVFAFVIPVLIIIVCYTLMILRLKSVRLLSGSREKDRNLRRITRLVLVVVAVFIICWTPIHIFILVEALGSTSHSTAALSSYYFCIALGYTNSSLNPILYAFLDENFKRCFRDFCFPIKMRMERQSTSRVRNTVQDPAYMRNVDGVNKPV
Assay [7] has as its target Delta-type opioid receptor (Mus musculus) (UniProt P32300). Description: Opioid receptor delta antagonistic activity was measured by the displacement of DADLE in the mouse vas deferens at tha concentration of 200 nM. The assay is classed as functional. The essentials:
as §1

The target in assay [8] is Mu-type opioid receptor (Cavia porcellus) (UniProt P97266). Description: Opioid receptor mu antagonistic activity was measured by the displacement of morphine in the guinea pig ileum at a concentration of 200 nM. The assay is classed as functional, tissue-based. The essentials: as §2
Sequence of Mu-type opioid receptor (Cavia porcellus) (P97266 whole entry): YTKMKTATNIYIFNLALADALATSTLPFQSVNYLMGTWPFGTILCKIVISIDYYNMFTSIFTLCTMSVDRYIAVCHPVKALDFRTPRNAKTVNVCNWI
The target of assay [9] is Kappa-type opioid receptor (Cavia porcellus) (UniProt P41144). Description: Opioid receptor kappa antagonistic activity was measured by the displacement of ethylketazocine in the guinea pig ileum at a concentration of 200 nM. The assay is classed as functional, tissue-based. The essentials: as §2
For assay [10], the target named is Opioid receptors; mu & delta (Homo sapiens) (UniProt P41143+P35372). Description: Selectivity ratio was determined from Ke value of Opioid receptor mu 1 and Opioid receptor delta 1. The assay is classed as protein assay. The note with it: Cavia porcellus. The gist of the method: as §3
Sequence of Opioid receptors; mu & delta (Homo sapiens) (P35372 whole entry, looked up): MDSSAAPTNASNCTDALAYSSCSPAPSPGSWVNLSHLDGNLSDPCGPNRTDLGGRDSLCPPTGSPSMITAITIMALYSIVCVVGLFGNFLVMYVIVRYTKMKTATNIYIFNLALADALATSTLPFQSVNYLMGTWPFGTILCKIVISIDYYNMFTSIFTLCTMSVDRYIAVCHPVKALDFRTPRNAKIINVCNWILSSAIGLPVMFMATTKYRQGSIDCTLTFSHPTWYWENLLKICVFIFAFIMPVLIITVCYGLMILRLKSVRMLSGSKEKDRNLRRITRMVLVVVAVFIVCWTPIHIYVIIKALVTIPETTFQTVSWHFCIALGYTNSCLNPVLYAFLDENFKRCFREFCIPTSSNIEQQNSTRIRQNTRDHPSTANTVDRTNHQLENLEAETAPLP
Sequence of Opioid receptors; mu & delta (Homo sapiens) (P41143 whole entry, looked up): as the sequence (P41143 whole entry, looked up) above
Assay [11] deals with Mu-type opioid receptor (Cavia porcellus) (UniProt P97266). Description: Antagonist potency was determined as the ratio of [antagonist] to (IC50 ratio-1) for Opioid receptor mu 1. The assay is classed as functional. The essentials:
as §4

The target of assay [12] is Kappa-type opioid receptor (Cavia porcellus) (UniProt P41144). Nature of the assay: Opioid receptor kappa antagonistic activity was measured by the displacement of ethylketazocine in the guinea pig ileum at a concentration of 100 nM. The assay is classed as functional, tissue-based. The gist of the method:
as §2

In assay [13] the target is T1, Kappa-type opioid receptor (Cavia porcellus, UniProt P41144). Description: Binding affinity was measured by the displacement of [3H]- EK in guinea pig brain membrane of Opioid receptor kappa 1. The assay is classed as cell membranes. The essentials: (§5)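 Radioligand displacement from guinea pig brain membranes, modified Werling method. μ sites: [3H]DAMGO. δ sites: [3H]DADLE with 1 μM DAMGO. κ sites: [3H]ethylketazocine with 1 μM DAMGO.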
T1 sequence (P41144 whole entry): as the sequence (P41144 whole entry) above
A general note: Displacement assays read how much labelled ligand stays bound in the presence of the test substance.

Assay [14] has as its target T1, Kappa-type opioid receptor. Nature of the assay: Binding affinity was measured by the displacement of [3H]- EK in guinea pig brain membrane of opioid receptor kappa. The assay is classed as cell membranes. The essentials:
as §5

In assay [15] the target is Mu-type opioid receptor (Cavia porcellus) (UniProt P97266). Description: Opioid receptor mu 1 antagonistic activity was measured by the displacement of morphine in the guinea pig ileum at a concentration of 100 nM. The assay is classed as functional, tissue-based. The gist of the method:
as §2

Assay [16] addresses Kappa-type opioid receptor (Cavia porcellus) (UniProt P41144). Nature of the assay: Opioid receptor kappa 1 antagonistic activity was measured by the displacement of ethylketazocine in the guinea pig ileum at a concentration of 100 nM. The assay is classed as functional, tissue-based. The essentials:
as §2

Assay [17] addresses Mu-type opioid receptor (Cavia porcellus) (UniProt P97266). Description: Opioid receptor mu antagonistic activity was measured by the displacement of morphine in the guinea pig ileum at a concentration of 100 nM. The assay is classed as functional, tissue-based. The essentials:
as §2

Assay [18] has as its target Delta-type opioid receptor (Mus musculus) (UniProt P32300). Description: Opioid receptor delta 1 antagonistic activity was measured by the displacement of DADLE in the mouse vas deferens at a concentration of 100 nM. The assay is classed as functional. The gist of the method: as §1
Assay [19] shares this target. Description: Opioid receptor delta antagonistic activity was measured by the displacement of DADLE in the mouse vas deferens at a concentration of 100 nM. The assay is classed as functional. The essentials: as §1
Assay [20] deals with T2, Mu-type opioid receptor (Cavia porcellus, UniProt P97266). Nature of the assay: Binding affinity was measured by the displacement of [3H]- DAMGO in guinea pig brain membrane of Opioid receptor mu 1. The assay is classed as cell membranes. The gist of the method:
as §5

The target in assay [21] is T2, Mu-type opioid receptor. Nature of the assay: Binding affinity was measured by the displacement of [3H]- DAMGO in guinea pig brain membrane of opioid receptor mu. The assay is classed as cell membranes. The gist of the method: as §5
The target of assay [22] is Mu-type opioid receptor (Cavia porcellus) (UniProt P97266). The conditions noted are these: Ileum, 200 nM.

Sequence of Delta-type opioid receptor (Mus musculus) (P32300 whole entry): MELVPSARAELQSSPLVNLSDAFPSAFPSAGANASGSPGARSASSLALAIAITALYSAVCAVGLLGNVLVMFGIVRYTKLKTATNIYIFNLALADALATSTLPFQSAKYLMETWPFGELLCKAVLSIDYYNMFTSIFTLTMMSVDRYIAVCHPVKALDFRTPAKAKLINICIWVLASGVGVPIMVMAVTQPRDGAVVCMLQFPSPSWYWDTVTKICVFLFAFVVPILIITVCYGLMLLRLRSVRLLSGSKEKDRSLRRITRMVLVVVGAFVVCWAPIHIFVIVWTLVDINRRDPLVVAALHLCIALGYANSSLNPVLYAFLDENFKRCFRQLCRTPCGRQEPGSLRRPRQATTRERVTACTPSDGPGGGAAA
T2 sequence (P97266 whole entry): as the sequence (P97266 whole entry) above

As to `O=[N+]([O-])c1ccc2[nH]c3c(c2c1)C[C@@]1(O)[C@H]2Cc4ccc(O)c5c4[C@@]1(CCN2CC1CC1)[C@H]3O5`, the IC50 ratio in assay [1] is 2.4; in [2] it was 1.9; in assay [6] it was 1.2; in assay [7], 2.4; in assay [8], 1.9; in assay [9], 1.2. Further, the Selectivity ratio in assay [3] is over 5.6; in [10] it was over 1.6. In addition, the Ke in assay [4] was over 870 nM; in assay [5] it was 146 nM; in assay [11], over 230 nM.
In general, Ki refers to the dissociation constant of the complex between target and ligand, obtained from inhibition or displacement. Take `Oc1ccc2c3c1O[C@H]1c4[nH]c5c(F)cccc5c4C[C@@]4(O)[C@@H](C2)N(CC2CC2)CC[C@]314`: the IC50 ratio in assay [12] came to 1.3; in assay [15], 5.3; in [16], 1.3; in assay [17], 5.3; in [18], 287; in assay [19], 287. Moreover, the figures for the Selectivity ratio in assay [3] and in [10] were over 951 and 67, respectively. Further, the Ki in assay [13] turned out to be 321 nM; in assay [14], 321 nM; on Mu-type opioid receptor [20] it was 49 nM; on Mu-type opioid receptor [21], 49 nM. The results for the Ke in assay [4], in [5] and in assay [11] were over 333 nM, 0.35 nM and 23 nM, respectively.
Turning to `Oc1ccc2c3c1O[C@H]1c4[nH]c5ccc(F)cc5c4C[C@@]4(O)[C@@H](C2)N(CC2CC2)CC[C@]314`, the IC50 ratio in assay [1] came out at 104; in [2], 5.1; in assay [6], 6.3; in assay [7] it was 104; in [9], 6.3; in assay [22] it was 5.1. Further, the Selectivity ratio in assay [3] was 19; in [10], 25. In addition, the Ki in assay [13] is 15 nM; in [14] it was 15 nM; on Mu-type opioid receptor [20] it was 1.7 nM; at Mu-type opioid receptor [21] it was 1.7 nM. The Ke turned out to be 38 nM in assay [4], 1.9 nM in assay [5] and 49 nM in assay [11].
For `Cc1ccc2[nH]c3c(c2c1)C[C@@]1(O)[C@H]2Cc4ccc(O)c5c4[C@@]1(CCN2CC1CC1)[C@H]3O5`, the IC50 ratio in [12] came out at 1.4; in assay [1] it was 55.4; in assay [15] it was 1.6; in [16], 1.4; in [17], 1.6; in assay [7] it was 55.4. Further, the Selectivity ratio is over 68 in assay [3] and over 45 in assay [10]. Besides, the figures for the Ke in assay [4], in assay [5] and in assay [11] were over 250 nM, 3.7 nM and over 167 nM, respectively.
For the compound `C=CCN(CC=C)[C@@H](Cc1ccc(O)cc1)C(=O)NC(C)(C)C(=O)NC(C)(C)C(=O)N[C@@H](Cc1ccccc1)C(=O)N[C@@H](CC(C)C)C(=O)O` ({Tyr(Nα,Nα-allyl2)}-[Aib][Aib]FL-OH), the IC50 ratio turned out to be 0.8 in assay [12]; 0.6 in assay [15]; 0.8 in assay [16]; 0.6 in assay [17]; 15.6 in assay [18]; 15.6 in assay [19]. The values for the Selectivity ratio in [3] and in assay [10] were over 18 and over 24, respectively. Moreover, the Ki (in assay [13]; in [14]; on Mu-type opioid receptor [20]; at Mu-type opioid receptor [21]) was over 1000 nM throughout. Moreover, the Ke was over 1250 nM in assay [4], 69 nM in assay [5] and over 1670 nM in [11].
Take `COc1cccc2c3c([nH]c12)[C@@H]1Oc2c(O)ccc4c2[C@@]12CCN(CC1CC1)[C@H](C4)[C@]2(O)C3`: the IC50 ratio amounted to 1.5 in assay [12]; 3 in assay [15]; 1.5 in assay [16]; 3 in assay [17]; 66 in [18]; 66 in [19]. For the same compound, the Selectivity ratio in assay [3] was over 120; in [10] it was 32. In addition, the Ki is 43 nM in assay [13], 43 nM in assay [14], 16 nM at Mu-type opioid receptor [20] and 16 nM at Mu-type opioid receptor [21]. Further, the Ke was over 185 nM in [4], 1.5 nM in assay [5] and 50 nM in assay [11].
In the case of `Oc1ccc2c3c1O[C@H]1c4[nH]c5c(Br)cccc5c4C[C@@]4(O)[C@@H](C2)N(CC2CC2)CC[C@]314`, the IC50 ratio in assay [12] is 1.7; in assay [15], 2.2; in assay [16], 1.7; in assay [17] it was 2.2; in assay [18] it was 85; in assay [19], 85. In addition, the values for the Selectivity ratio in assay [3] and in assay [10] were over 121 and 71, respectively. Also, the Ki came out at 333 nM in assay [13], 333 nM in assay [14], 29 nM on Mu-type opioid receptor [20] and 29 nM on Mu-type opioid receptor [21]. Moreover, the Ke in assay [4] is over 143 nM; in assay [5] it was 1.2 nM; in assay [11] it was 83 nM.
Turning to `C=CCN1CC[C@]23c4c5ccc(O)c4O[C@H]2c2[nH]c4ccccc4c2C[C@@]3(O)[C@H]1C5`, the IC50 ratio in assay [12] was determined as 2.2; in assay [15], 1.1; in assay [16] it was 2.2; in assay [17], 1.1; in assay [18], 93; in [19], 93. The Selectivity ratio is over 75 in assay [3] and over 655 in [10]. Besides, the Ki in [13] is 321 nM; in [14] it was 321 nM; at Mu-type opioid receptor [20], 104 nM; on Mu-type opioid receptor [21], 104 nM. Moreover, the Ke in assay [4] was over 82 nM; in [5], 1.1 nM; in assay [11] it was over 714 nM.
As to `COc1ccc2[nH]c3c(c2c1)C[C@@]1(O)[C@H]2Cc4ccc(O)c5c4[C@@]1(CCN2CC1CC1)[C@H]3O5`, the IC50 ratio was determined as 9.2 in assay [12]; 53 in assay [1]; 2.6 in assay [15]; 9.2 in assay [16]; 2.6 in assay [17]; 53 in [7]. The Selectivity ratio is 3.2 in [3] and over 16 in assay [10]. For the same compound, the results for the Ke in assay [4], in [5] and in assay [11] were 12 nM, 3.8 nM and over 63 nM, respectively.
